Data taken from ChEMBL document CHEMBL3297648, “Diterpenoids from the Chinese liverwort Heteroscyphus tener and their antiproliferative effects” (J Nat Prod, 2014).
Active and inactive are the calls of the source. The calls are words filed in the database; no cut-off is given here.

Columns and labels:
[1] = Cell cycle arrest in human PC3 cells assessed as accumulation at subG1 phase at 10 uM after 24 hrs by propidium iodide staining based flow cytometry (reference value: 0.13%); assay type: functional; conditions: PC-3
DU-145 [2] = test: Induction of apoptosis in human DU145 cells assessed as necrotic cells at 20 uM after 24 hrs by Annexin V-FITC/propidium iodide staining based flow cytometry (reference value: 0.21%); assay type: functional
In short: (§1)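 Cells seeded in 6-well plates for 24 h, then given 20 μM for the stated times. Cells were trypsinized, PBS-washed, stained with annexin V-FITC/PI, and analysed immediately by flow cytometry. Means ± SD of three independent experiments; Student's t test against untreated control.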

PC-3 [3] = test: Induction of apoptosis in human PC3 cells assessed as late apoptotic cells at 20 uM after 24 hrs by Annexin V-FITC/propidium iodide staining based flow cytometry (reference value: 7.92%); assay type: functional; in short: as §1
K562 = test: Antiproliferative activity against human K562 cells assessed as inhibition of cell viability after 24 hrs by MTT assay; assay type: functional, cell-based; conditions: K562, 24 h
In short: (§2)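 Cells grown to 50–70% confluence (RWPE1 in K-SFM with pituitary extract and EGF; the other lines in RPMI 1640 with 10% FBS), 5% CO2, 37 °C. Treated for 24 h with DMSO vehicle, compounds, or cisplatin as positive control. MTT (5 mg/mL) added for 4 h, formazan dissolved in DMSO, absorbance read at 570 nm. Viability taken relative to untreated cells after blank subtraction, IC50 fitted from % viability, at least three experiments.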

PC-3 [4] = test: Induction of apoptosis in human PC3 cells assessed as late apoptotic cells at 20 uM after 8 hrs by Annexin V-FITC/propidium iodide staining based flow cytometry (reference value: 7.92%); assay type: functional; in short: as §1
DU-145 [5] = test: Increase in p21CIP1 protein expression in human DU145 cells after 2 to 48 hrs by western blot analysis; assay type: functional, cell-based
In short: (§3)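 Western blot of cyclin D1, cyclin E, Cdk4 and p21 in PC3 and DU145 lysates. Lysis in RIPA buffer plus protease inhibitors, BCA quantification, 12% SDS-PAGE, nitrocellulose transfer, milk block, primaries overnight at 4 °C, secondary 1:2000 for 45 min, ECL read-out. GAPDH served as loading control.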

DU-145 [6] = test: Induction of DNA damage in human DU145 cells assessed as gamma-H2AX phosphorylation at ser139 at 20 uM by western blot analysis; assay type: functional, cell-based; conditions: TDE = time-dependent effect
In short: (§4)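 Cells treated at 20 μM for various times, lysed in RIPA buffer with protease/phosphatase inhibitors, protein quantified by BCA. Equal protein run on 12% SDS-PAGE, transferred to nitrocellulose, blocked 1 h in 5% milk/TBST, primary antibodies overnight at 4 °C, secondary 1:2000 for 45 min, ECL detection on film. GAPDH used as loading control.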

DU-145 [7] = test: Induction of apoptosis in human DU145 cells assessed as early apoptotic cells at 20 uM after 12 hrs by Annexin V-FITC/propidium iodide staining based flow cytometry (reference value: 1.60%); assay type: functional; in short: as §1
DU-145 [8] = test: Induction of apoptosis in human DU145 cells assessed as early apoptotic cells at 20 uM after 4 hrs by Annexin V-FITC/propidium iodide staining based flow cytometry (reference value: 1.60%); assay type: functional; in short: as §1
DU-145 [9] = test: Cell cycle arrest in human DU145 cells assessed as accumulation at G0/G1 phase at 10 uM after 24 hrs by propidium iodide staining based flow cytometry (reference value: 63.34%); assay type: functional
PC-3 [10] = test: Induction of apoptosis in human PC3 cells at 20 uM by Annexin V-FITC/propidium iodide staining based flow cytometry; assay type: functional, cell-based; conditions: TDE = time-dependent effect; in short: as §1
DU-145 [11] = test: Cell cycle arrest at G0/G1 phase in human DU145 cells after 24 hrs by propidium iodide staining based flow cytometry; assay type: functional
PC-3 [12] = test: Induction of apoptosis in human PC3 cells assessed as late apoptotic cells at 20 uM after 12 hrs by Annexin V-FITC/propidium iodide staining based flow cytometry (reference value: 7.92%); assay type: functional; in short: as §1
DU-145 [13] = test: Antiproliferative activity against human DU145 cells assessed as inhibition of cell viability after 24 hrs by MTT assay; assay type: functional, cell-based; conditions: DU-145, 24 h; in short: as §2
[14] = Decrease in Cdk4 protein expression in human PC3 cells after 2 to 48 hrs by western blot analysis; assay type: functional, cell-based; conditions: PC-3; in short: as §3
[15] = Decrease in ChK1 protein expression in human PC3 cells at 20 uM after 2 to 48 hrs by western blot analysis; assay type: functional, cell-based; conditions: PC-3; in short: as §4
PC-3 [16] = test: Induction of ROS generation in human PC3 cells at 20 uM after 6 hrs by DCFH-DA staining based flow cytometry; assay type: functional, cell-based
In short: (§5)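 Cells in RPMI 1640 with 10% FBS, 5% CO2, 37 °C, treated at 50−70% confluence (DMSO vehicle). After exposure, cells were loaded with 10 μM DCFH-DA for 30 min at 37 °C, washed, resuspended in PBS, and read at once by flow cytometry. For NAC runs, cells got 5 mM NAC 1 h before compound. ROS reported as ratio relative to untreated control.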

[17] = Decrease in ChK1 protein expression in human DU145 cells at 20 uM after 2 to 48 hrs by western blot analysis; assay type: functional, cell-based; conditions: DU-145; in short: as §4
NCI-H1299 = test: Antiproliferative activity against human NCI-H1299 cells assessed as inhibition of cell viability after 24 hrs by MTT assay; assay type: functional, cell-based; conditions: NCI-H1299, 24 h; in short: as §2
DU-145 [18] = test: Induction of apoptosis in human DU145 cells assessed as PARP cleavage at 20 uM after 12 hrs by western blot analysis; assay type: functional, cell-based
In short: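 Cells exposed to 20 μM for the stated times. Lysis in RIPA plus protease inhibitors, BCA protein assay, equal protein on 12% SDS-PAGE, transfer to nitrocellulose. Blocking in 5% milk/TBST 1 h; primary antibodies overnight at 4 °C; secondary 1:2000 for 45 min; ECL detection. GAPDH served as loading control.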

DU-145 [19] = test: Induction of apoptosis in human DU145 cells assessed as late apoptotic cells at 20 uM after 12 hrs by Annexin V-FITC/propidium iodide staining based flow cytometry (reference value: 1.53%); assay type: functional; in short: as §1
[20] = Decrease in cyclin E protein expression in human DU145 cells by western blot analysis; assay type: functional, cell-based; conditions: DU-145, TDE = time-dependent effect; in short: as §3
[21] = Antiproliferative activity against human RWPE1 cells assessed as inhibition of cell viability after 24 hrs by MTT assay; assay type: cell-based; conditions: RWPE-1, 24 h; in short: as §2
PC-3 [22] = test: Induction of ROS generation in human PC3 cells at 20 uM pretreated for 1 hr with 5 mM antioxidant NAC measured after 24 hrs by DCFH-DA staining based flow cytometry; assay type: functional, cell-based; in short: as §5
[23] = Cell cycle arrest in human PC3 cells assessed as accumulation at S phase at 10 uM after 24 hrs by propidium iodide staining based flow cytometry (reference value: 22.07%); assay type: functional; conditions: PC-3
[24] = Cell cycle arrest in human PC3 cells assessed as accumulation at subG1 phase at 20 uM after 24 hrs by propidium iodide staining based flow cytometry (reference value: 0.13%); assay type: functional; conditions: PC-3
[25] = molecular target: Serine/threonine-protein kinase ATR (Homo sapiens) (UniProt Q13535); test: Activation of ATR in human DU145 cells assessed as ChK1 phosphorylation at Ser296 at 20 uM after 12 hrs by western blot analysis; assay type: cell-based; conditions: DU-145; in short: as §4
Sequence of Serine/threonine-protein kinase ATR (Homo sapiens) (Q13535 whole entry, looked up): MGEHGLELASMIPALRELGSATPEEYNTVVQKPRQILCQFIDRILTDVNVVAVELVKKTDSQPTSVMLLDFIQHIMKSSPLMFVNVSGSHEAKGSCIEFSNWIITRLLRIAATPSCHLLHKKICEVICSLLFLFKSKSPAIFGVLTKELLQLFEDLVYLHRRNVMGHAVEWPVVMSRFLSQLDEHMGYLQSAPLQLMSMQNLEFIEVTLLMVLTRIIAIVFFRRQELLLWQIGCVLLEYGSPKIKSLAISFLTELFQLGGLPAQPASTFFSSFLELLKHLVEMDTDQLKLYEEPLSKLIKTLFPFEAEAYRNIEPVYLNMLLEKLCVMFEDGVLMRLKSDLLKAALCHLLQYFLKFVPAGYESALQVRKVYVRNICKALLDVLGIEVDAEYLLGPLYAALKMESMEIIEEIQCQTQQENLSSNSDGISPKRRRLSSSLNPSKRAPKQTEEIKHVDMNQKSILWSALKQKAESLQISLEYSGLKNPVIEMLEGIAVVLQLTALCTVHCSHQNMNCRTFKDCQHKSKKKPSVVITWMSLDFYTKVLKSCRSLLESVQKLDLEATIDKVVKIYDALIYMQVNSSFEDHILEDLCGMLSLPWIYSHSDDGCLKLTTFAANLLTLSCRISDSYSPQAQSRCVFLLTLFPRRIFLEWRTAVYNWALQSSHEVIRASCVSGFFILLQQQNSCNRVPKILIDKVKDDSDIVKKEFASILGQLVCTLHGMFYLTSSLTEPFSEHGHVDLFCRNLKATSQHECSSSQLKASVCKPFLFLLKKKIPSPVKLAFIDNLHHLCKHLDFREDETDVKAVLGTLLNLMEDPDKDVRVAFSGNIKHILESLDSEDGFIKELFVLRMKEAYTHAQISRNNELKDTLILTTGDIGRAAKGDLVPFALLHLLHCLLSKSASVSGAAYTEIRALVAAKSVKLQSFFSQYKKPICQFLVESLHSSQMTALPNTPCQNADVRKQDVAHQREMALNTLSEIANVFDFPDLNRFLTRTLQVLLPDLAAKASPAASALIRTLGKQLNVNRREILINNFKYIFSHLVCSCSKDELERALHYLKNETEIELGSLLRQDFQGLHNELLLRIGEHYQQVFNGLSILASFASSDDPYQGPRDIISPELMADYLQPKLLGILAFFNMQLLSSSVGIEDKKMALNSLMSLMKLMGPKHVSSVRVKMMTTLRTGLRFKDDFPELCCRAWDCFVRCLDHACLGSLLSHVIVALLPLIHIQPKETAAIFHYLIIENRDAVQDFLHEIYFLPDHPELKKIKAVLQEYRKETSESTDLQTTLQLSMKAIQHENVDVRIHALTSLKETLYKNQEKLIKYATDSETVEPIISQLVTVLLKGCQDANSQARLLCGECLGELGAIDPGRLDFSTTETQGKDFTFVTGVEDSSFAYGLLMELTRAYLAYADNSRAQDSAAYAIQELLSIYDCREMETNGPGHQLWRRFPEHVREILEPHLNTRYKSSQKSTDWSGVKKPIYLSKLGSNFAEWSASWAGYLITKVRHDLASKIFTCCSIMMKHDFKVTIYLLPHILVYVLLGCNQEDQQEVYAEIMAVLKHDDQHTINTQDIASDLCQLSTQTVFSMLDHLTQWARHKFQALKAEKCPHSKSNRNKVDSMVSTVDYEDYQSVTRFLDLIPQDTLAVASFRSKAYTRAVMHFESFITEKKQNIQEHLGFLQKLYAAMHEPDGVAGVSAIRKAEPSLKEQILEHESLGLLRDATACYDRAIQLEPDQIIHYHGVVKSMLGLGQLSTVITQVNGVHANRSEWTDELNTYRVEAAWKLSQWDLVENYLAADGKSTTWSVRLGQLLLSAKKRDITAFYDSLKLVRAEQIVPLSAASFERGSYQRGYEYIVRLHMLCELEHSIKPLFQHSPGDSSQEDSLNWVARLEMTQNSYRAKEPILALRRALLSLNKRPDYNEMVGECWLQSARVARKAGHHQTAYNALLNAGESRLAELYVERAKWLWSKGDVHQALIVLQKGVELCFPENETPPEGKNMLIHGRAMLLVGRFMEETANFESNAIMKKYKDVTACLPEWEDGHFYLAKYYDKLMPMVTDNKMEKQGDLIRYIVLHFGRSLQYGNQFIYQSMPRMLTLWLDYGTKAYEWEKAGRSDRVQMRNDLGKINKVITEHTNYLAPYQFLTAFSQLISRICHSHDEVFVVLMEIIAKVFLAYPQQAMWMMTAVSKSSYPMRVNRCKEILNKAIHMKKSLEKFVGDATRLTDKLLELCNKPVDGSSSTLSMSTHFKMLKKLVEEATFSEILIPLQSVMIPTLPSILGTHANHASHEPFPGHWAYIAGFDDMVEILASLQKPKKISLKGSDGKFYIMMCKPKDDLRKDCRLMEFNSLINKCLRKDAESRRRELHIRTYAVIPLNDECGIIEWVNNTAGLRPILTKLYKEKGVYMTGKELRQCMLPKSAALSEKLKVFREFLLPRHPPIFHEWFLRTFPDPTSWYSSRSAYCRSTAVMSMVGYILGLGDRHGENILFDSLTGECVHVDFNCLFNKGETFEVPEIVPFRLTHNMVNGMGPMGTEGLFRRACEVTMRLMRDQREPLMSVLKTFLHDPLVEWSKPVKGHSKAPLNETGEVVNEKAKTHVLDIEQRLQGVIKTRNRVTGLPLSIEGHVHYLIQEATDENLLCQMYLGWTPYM

- IC50 (K562): 15.8 µM
- IC50 (DU-145 [13]): 28.5 µM
- IC50 (NCI-H1299): 35.1 µM
- Activity [25]: Active
Compound: C=C[C@@](C)(O)CC[C@@H]1C(C)=CC[C@@H]2C(C)(C)CCC[C@@]12C
- Activity [1]: 1.94%
- Activity (DU-145 [2]): 4.55%
- Activity (PC-3 [3]): 66.46%
- Activity (PC-3 [4]): 15.29%
- Activity (DU-145 [5]): Active
- Activity (DU-145 [6]): tde
- Activity (DU-145 [7]): 6.55%
- Activity (DU-145 [8]): 4%
- Activity (DU-145 [9]): 67.97%
- Activity (PC-3 [10]): tde
- Activity (DU-145 [11]): Dose-dependent effect
- Activity (PC-3 [12]): 12.66%
- inhibition [14]: Active
- inhibition [15]: Active
- Activity (PC-3 [16]): inactive
- inhibition [17]: Active
- Activity (DU-145 [18]): Active
- Activity (DU-145 [19]): 11.32%
- inhibition [20]: tde
- IC50 [21]: 81 µM
- Activity (PC-3 [22]): inactive
- Activity [23]: 13.9%
- Activity [24]: 2.39%
